# Experimental data as given in ChEMBL document CHEMBL1629583, “Establishment of in vitro susceptibility testing methodologies and comparative activities of piperacillin in combination with the penem {beta}-lactamase inhibitor BLI-489” (2009).
# Columns and labels:
# Assay type in all cases: functional
# Burkholderia cepacia = experiment: Antimicrobial activity against Burkholderia cepacia clinical isolate after 18 to 22 hrs by broth microdilution method
# [1] = test system: Stenotrophomonas maltophilia; experiment: Antimicrobial activity against Stenotrophomonas maltophilia clinical isolate after 18 to 22 hrs by broth microdilution method
# [2] = test system: Stenotrophomonas maltophilia; experiment: Antimicrobial activity against Stenotrophomonas maltophilia clinical isolate after 18 to 22 hrs by broth microdilution method in presence of beta-lactamase inhibitor Tazobactam
# Method in brief: (§1)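 Piperacillin-tazobactam was tested by CLSI broth microdilution in Mueller-Hinton II broth against clinical isolates. Inoculum was 10^5 CFU/ml, with 18 to 22 h incubation at 35°C in ambient air. MIC was read as the lowest concentration completely inhibiting visible growth.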
# [3] = test system: Stenotrophomonas maltophilia; experiment: Antimicrobial activity against Stenotrophomonas maltophilia clinical isolate after 18 to 22 hrs by broth microdilution method in presence of beta-lactamase inhibitor BLI-489
# Method in brief: (§2)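 CLSI broth microdilution in Mueller-Hinton II broth. Serial dilutions of piperacillin were tested with BLI-489 held at a constant 4 μg/ml. Inoculum was 10^5 CFU/ml. Plates were incubated 18 to 22 h at 35°C in ambient air. MIC was the lowest concentration giving complete growth inhibition by unaided eye.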
# Pseudomonas aeruginosa = experiment: Antimicrobial activity against Pseudomonas aeruginosa clinical isolate after 18 to 22 hrs by broth microdilution method in presence of beta-lactamase inhibitor BLI-489; method in brief: as §2
# Haemophilus influenzae = experiment: Antimicrobial activity against beta-lactamase-producing Haemophilus influenzae clinical isolate after 18 to 22 hrs by broth microdilution method in presence of beta-lactamase inhibitor BLI-489
# Method in brief: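 Haemophilus isolates were tested in Haemophilus test medium by CLSI broth microdilution. Serial piperacillin dilutions carried BLI-489 fixed at 4 μg/ml. Inoculum was 10^5 CFU/ml, incubated 18 to 22 h at 35°C in ambient air. MIC was the lowest concentration completely inhibiting growth by eye.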
# Moraxella catarrhalis = experiment: Antimicrobial activity against Moraxella catarrhalis clinical isolate after 18 to 22 hrs by broth microdilution method in presence of beta-lactamase inhibitor Tazobactam; method in brief: as §1
# Staphylococcus aureus [4] = experiment: Antimicrobial activity against methicillin-resistant Staphylococcus aureus clinical isolate after 18 to 22 hrs by broth microdilution method
# Staphylococcus aureus [5] = experiment: Antimicrobial activity against methicillin-susceptible Staphylococcus aureus clinical isolate after 18 to 22 hrs by broth microdilution method
# Staphylococcus aureus [6] = experiment: Antimicrobial activity against methicillin-susceptible Staphylococcus aureus clinical isolate after 18 to 22 hrs by broth microdilution method in presence of beta-lactamase inhibitor Tazobactam
# Method in brief: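 CLSI broth microdilution of piperacillin-tazobactam in Mueller-Hinton II broth with serial dilutions. Inoculum was 10^5 CFU/ml. Incubation was 18 to 22 h at 35°C in ambient air. MIC was read as the lowest concentration giving complete inhibition of growth visible to the unaided eye.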
# [7] = test system: Staphylococcus haemolyticus; experiment: Antimicrobial activity against Staphylococcus haemolyticus clinical isolate after 18 to 22 hrs by broth microdilution method
# Enterococcus faecalis = experiment: Antimicrobial activity against vancomycin-resistant Enterococcus faecalis clinical isolate after 18 to 22 hrs by broth microdilution method
# Streptococcus pneumoniae = experiment: Antimicrobial activity against penicillin-susceptible Streptococcus pneumoniae clinical isolate after 18 to 22 hrs by broth microdilution method
# [8] = test system: Bacteroides thetaiotaomicron; experiment: Antimicrobial activity against Bacteroides thetaiotaomicron clinical isolate after 18 to 22 hrs by broth microdilution method in presence of beta-lactamase inhibitor Tazobactam
# Parvimonas micra = experiment: Antimicrobial activity against Peptostreptococcus micros clinical isolate after 18 to 22 hrs by broth microdilution method in presence of beta-lactamase inhibitor BLI-489
# Enterococcus hirae = experiment: Antimicrobial activity against Enterococcus hirae clinical isolate after 18 to 22 hrs by broth microdilution method
# Enterobacter cloacae = experiment: Antimicrobial activity against Enterobacter cloacae clinical isolate after 18 to 22 hrs by broth microdilution method in presence of beta-lactamase inhibitor Tazobactam
# Method in brief: (§3)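 Piperacillin-tazobactam was tested on recent clinical isolates by CLSI broth microdilution in Mueller-Hinton II broth, with tazobactam at constant 4 μg/ml. Wells held 10^5 CFU/ml and were incubated 18 to 22 h at 35°C in ambient air. MIC was the lowest concentration with no growth visible to the unaided eye.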
# Escherichia coli = experiment: Antimicrobial activity against Escherichia coli clinical isolate after 18 to 22 hrs by broth microdilution method
# Citrobacter freundii = experiment: Antimicrobial activity against AmpC beta-lactamase-producing Citrobacter freundii clinical isolate after 18 to 22 hrs by broth microdilution method
# Klebsiella aerogenes = experiment: Antimicrobial activity against AmpC beta-lactamase-producing Enterobacter aerogenes clinical isolate after 18 to 22 hrs by broth microdilution method
# Serratia marcescens = experiment: Antimicrobial activity against AmpC beta-lactamase-producing Serratia marcescens clinical isolate after 18 to 22 hrs by broth microdilution method
# Klebsiella pneumoniae [9] = experiment: Antimicrobial activity against Klebsiella pneumoniae clinical isolate after 18 to 22 hrs by broth microdilution method
# Citrobacter koseri = experiment: Antimicrobial activity against Citrobacter koseri clinical isolate after 18 to 22 hrs by broth microdilution method in presence of beta-lactamase inhibitor Tazobactam; method in brief: as §3
# Klebsiella pneumoniae [10] = experiment: Antimicrobial activity against AmpC- producing Klebsiella pneumoniae clinical isolate after 18 to 22 hrs by broth microdilution method in presence of beta-lactamase inhibitor Tazobactam; method in brief: as §3
# Klebsiella oxytoca = experiment: Antimicrobial activity against Klebsiella oxytoca clinical isolate after 18 to 22 hrs by broth microdilution method in presence of beta-lactamase inhibitor Tazobactam; method in brief: as §1
# Morganella morganii = experiment: Antimicrobial activity against Morganella morganii clinical isolate after 18 to 22 hrs by broth microdilution method in presence of beta-lactamase inhibitor Tazobactam; method in brief: as §1
# Proteus mirabilis = experiment: Antimicrobial activity against Proteus mirabilis clinical isolate after 18 to 22 hrs by broth microdilution method
# Acinetobacter junii = experiment: Antimicrobial activity against Acinetobacter junii clinical isolate after 18 to 22 hrs by broth microdilution method
# Acinetobacter lwoffii = experiment: Antimicrobial activity against Acinetobacter lwoffii clinical isolate after 18 to 22 hrs by broth microdilution method in presence of beta-lactamase inhibitor Tazobactam; method in brief: as §3
compound,measurement,setting,value
CCN1CCN(C(=O)N[C@@H](C(=O)N[C@@H]2C(=O)N3[C@@H]2SC(C)(C)[C@@H]3C(=O)O)c2ccccc2)C(=O)C1=O [PIPERACILLIN],MIC50,Burkholderia cepacia,32 µg/mL
same,MIC90,Burkholderia cepacia,128 µg/mL
same,MIC,[1],> 128 µg/mL
same,MIC50,[1],> 128 µg/mL
same,MIC90,[1],> 128 µg/mL
same,MIC,[2],> 128 µg/mL
same,MIC50,[2],> 128 µg/mL
same,MIC90,[2],> 128 µg/mL
same,MIC50,[3],> 128 µg/mL
same,MIC90,[3],> 128 µg/mL
same,MIC50,Pseudomonas aeruginosa,8 µg/mL
same,MIC90,Pseudomonas aeruginosa,64 µg/mL
same,MIC,Haemophilus influenzae,≤ 0.004 µg/mL
same,MIC50,Haemophilus influenzae,≤ 0.004 µg/mL
same,MIC90,Haemophilus influenzae,≤ 0.004 µg/mL
same,MIC,Moraxella catarrhalis,≤ 0.004 µg/mL
same,MIC50,Moraxella catarrhalis,≤ 0.004 µg/mL
same,MIC90,Moraxella catarrhalis,0.008 µg/mL
same,MIC50,Staphylococcus aureus [4],> 128 µg/mL
same,MIC50,Staphylococcus aureus [5],64 µg/mL
same,MIC90,Staphylococcus aureus [5],> 128 µg/mL
same,MIC50,Staphylococcus aureus [6],1 µg/mL
same,MIC90,Staphylococcus aureus [6],2 µg/mL
same,MIC50,[7],> 128 µg/mL
same,MIC90,[7],> 128 µg/mL
same,MIC50,Enterococcus faecalis,2 µg/mL
same,MIC90,Enterococcus faecalis,> 128 µg/mL
same,MIC50,Streptococcus pneumoniae,0.015 µg/mL
same,MIC90,Streptococcus pneumoniae,0.03 µg/mL
same,MIC50,[8],4 µg/mL
same,MIC90,[8],8 µg/mL
same,MIC,Parvimonas micra,≤ 0.015 µg/mL
same,MIC50,Parvimonas micra,≤ 0.015 µg/mL
same,MIC90,Parvimonas micra,≤ 0.015 µg/mL
same,MIC50,Enterococcus hirae,4 µg/mL
same,MIC90,Enterococcus hirae,16 µg/mL
same,MIC50,Enterobacter cloacae,2 µg/mL
same,MIC90,Enterobacter cloacae,> 128 µg/mL
same,MIC50,Escherichia coli,2 µg/mL
same,MIC90,Escherichia coli,> 128 µg/mL
same,MIC50,Citrobacter freundii,> 128 µg/mL
same,MIC90,Citrobacter freundii,> 128 µg/mL
same,MIC50,Klebsiella aerogenes,> 128 µg/mL
same,MIC90,Klebsiella aerogenes,> 128 µg/mL
same,MIC50,Serratia marcescens,> 128 µg/mL
same,MIC90,Serratia marcescens,> 128 µg/mL
same,MIC50,Klebsiella pneumoniae [9],8 µg/mL
same,MIC90,Klebsiella pneumoniae [9],128 µg/mL
same,MIC50,Citrobacter koseri,2 µg/mL
same,MIC90,Citrobacter koseri,16 µg/mL
same,MIC50,Klebsiella pneumoniae [10],32 µg/mL
same,MIC90,Klebsiella pneumoniae [10],> 128 µg/mL
same,MIC50,Klebsiella oxytoca,2 µg/mL
same,MIC90,Klebsiella oxytoca,8 µg/mL
same,MIC50,Morganella morganii,0.5 µg/mL
same,MIC90,Morganella morganii,1 µg/mL
same,MIC50,Proteus mirabilis,> 128 µg/mL
same,MIC90,Proteus mirabilis,> 128 µg/mL
same,MIC50,Acinetobacter junii,4 µg/mL
same,MIC90,Acinetobacter junii,128 µg/mL
same,MIC50,Acinetobacter lwoffii,≤ 0.12 µg/mL
same,MIC90,Acinetobacter lwoffii,32 µg/mL
C[C@H]1COc2c(N3CCN(C)CC3)c(F)cc3c(=O)c(C(=O)O)cn1c23.C[C@H]1COc2c(N3CCN(C)CC3)c(F)cc3c(=O)c(C(=O)O)cn1c23.O [LEVOFLOXACIN],MIC50,Burkholderia cepacia,2 µg/mL
same,MIC90,Burkholderia cepacia,4 µg/mL
same,MIC50,[1],1 µg/mL
same,MIC90,[1],4 µg/mL
same,MIC50,Staphylococcus aureus [4],4 µg/mL
same,MIC90,Staphylococcus aureus [4],> 16 µg/mL
same,MIC50,Staphylococcus aureus [5],0.25 µg/mL
same,MIC90,Staphylococcus aureus [5],0.5 µg/mL
same,MIC50,[7],8 µg/mL
same,MIC90,[7],16 µg/mL
same,MIC50,Enterococcus faecalis,2 µg/mL
same,MIC50,Streptococcus pneumoniae,1 µg/mL
same,MIC90,Streptococcus pneumoniae,1 µg/mL
same,MIC50,Enterococcus hirae,1 µg/mL
same,MIC90,Enterococcus hirae,8 µg/mL
same,MIC50,Escherichia coli,0.03 µg/mL
same,MIC90,Escherichia coli,8 µg/mL
same,MIC50,Citrobacter freundii,0.12 µg/mL
same,MIC90,Citrobacter freundii,8 µg/mL
same,MIC50,Klebsiella aerogenes,0.12 µg/mL
same,MIC90,Klebsiella aerogenes,8 µg/mL
same,MIC50,Serratia marcescens,0.12 µg/mL
same,MIC90,Serratia marcescens,8 µg/mL
same,MIC50,Klebsiella pneumoniae [9],0.06 µg/mL
same,MIC90,Klebsiella pneumoniae [9],0.5 µg/mL
same,MIC50,Proteus mirabilis,0.5 µg/mL
same,MIC90,Proteus mirabilis,16 µg/mL
same,MIC50,Acinetobacter junii,0.12 µg/mL
same,MIC90,Acinetobacter junii,2 µg/mL
